Paper PMC3433230 (Journal of biomolecular screening, 2009)

Key:
Cdc42 = Cdc42 (Homo sapiens, UniProt P60953); assay: Dose response of BODIPY-FL-GTP binding, 1 mM EDTA
Outline: (§1)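 GST-GTPases are coupled overnight at 4°C to colour-coded GSH-beads at 1 μM each. Beads are run as a multiplex (Rab7 wt, Rab2 wt, H-Ras wt, H-RasG12V, Cdc42 wt, Cdc42Q61L). […] Buffer contains 1 mM EDTA. Test compound is a 9-point 1:3 series, final 10 nM–100 μM. Binding of 100 nM (final) BODIPY-FL-GTP is read by flow cytometry, in triplicate.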

[1] = tested on: Cdc42wt, Rac1wt, Rac1Q61L, Rab2 wt, Rab7wt, and H-Ras wt (GST-GTPases); assay: Multiplexed primary screen, flow cytometry bead-based BODIPY-FL-GTP binding; details: 10 μM compound, 100 nM BODIPY-FL-GTP, 1 mM EDTA
Outline: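 Each GST-GTPase (1 μM) is loaded overnight at 4°C onto its own red-intensity GSH-bead set. Beads are washed in NP-HPSE with 0.1% BSA and 1 mM DTT, then pooled, about 2000 beads per GTPase per well. Test compound is added at 10 μM (1% DMSO), with BODIPY-FL-GTP from a 200 nM stock. Plates rotate 40–45 min at 4°C and are read by HyperCyt flow cytometry. FL8 identifies bead sets; median FL1 (530 nm) gives binding. Hits exceed 20% change from baseline. Controls are DMSO and 0.5 mM unlabelled GTP.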

[2] = tested on: Rac1 wt, Rac1Q61L, Rac2 wt, RhoA wt and RhoAL63, Cdc42 wt, Cdc42Q61L and Ral wt; assay: Eight-plex dose response of BODIPY-FL-GTP binding, 1 mM MgCl2; details: 1 mM MgCl2, 100 nM BODIPY-FL-GTP
Outline: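 Buffer is NP-HPS with 1 mM MgCl2. Binding of 100 nM BODIPY-FL-GTP is measured by flow cytometry with or without a 9-point 1:3 test-compound series (final 10 nM–100 μM). Each series is run in triplicate.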

RBL-2H3 cells [3] = assay: Rhodamine-phalloidin staining and confocal microscopy of RBL-2H3 cells; format: cell-based, Rat; details: 10 μM, DNP/BSA 1 μg/ml
Outline: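 RBL-2H3 cells on coverslips are cultured overnight with or without 10 μM test compound; stimulated cells get 1 μg/ml DNP-BSA for 30 min. Cells are fixed in 3% paraformaldehyde, permeabilised 5 min in 0.1% Triton X-100, blocked 1 h in 1% BSA and stained 1 h with rhodamine-phalloidin, all at room temperature. Confocal x-y and x-z views are collected.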

RBL-2H3 cells [4] = assay: Live cell microscopy of RBL-2H3 cells; format: cell-based, Rat; details: 10 μM; for cell shape changes in response to ligand-mediated activation: 1 μg/ml DNP/BSA, IgE primed cells
Rac1 [5] = biological target: T1, Rac1 (Mus musculus, UniProt P63001); assay: Rac activation assay; format: cell-based
Outline: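 Swiss 3T3 cells are serum-starved overnight, then treated 20–30 min with 1% DMSO or 10 μM test compound. Some cells are then given 10 ng/ml EGF for 2 min; EGF alone is the positive control.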

Swiss 3T3 cells = assay: Stress fiber formation in EGF treated Swiss 3T3 cells; format: cell-based; details: 10 μM, 30 min pre-treatment, 10 ng/ml EGF
Outline: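 Quiescent, serum-starved Swiss 3T3 fibroblasts are treated 30 min with 10 μM test compound or DMSO, then stimulated with 10 ng/ml EGF for 2 min. Cells are imaged for actin stress fibres.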

GST-Rac1 = GST-Rac1 (Homo sapiens, UniProt P63000); assay: In vitro bead based assay of Rac1 binding to fluorescent GTP; details: 10 μM compound, 100 nM fluorescent GTP
Wild-type GST-Cdc42 = Wild-type GST-Cdc42 (Homo sapiens, UniProt P60953); assay: Real-time GTP-binding kinetic assay by flow cytometry
Chain of Wild-type GST-Cdc42 (P60953 whole entry): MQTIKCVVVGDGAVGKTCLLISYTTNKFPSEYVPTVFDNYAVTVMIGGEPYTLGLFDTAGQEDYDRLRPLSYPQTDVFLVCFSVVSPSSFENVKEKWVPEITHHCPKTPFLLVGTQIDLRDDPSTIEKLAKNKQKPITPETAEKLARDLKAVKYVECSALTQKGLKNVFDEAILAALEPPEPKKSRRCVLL
Outline: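 GST-Cdc42 wt (4 μM) is bound to GSH-beads overnight at 4°C. Nucleotide is stripped with 10 mM EDTA for 20 min at 30°C, then beads are washed and resuspended in NP-HPS with 1 mM EDTA, 1 mM DTT and 0.1% BSA. Beads are preincubated 2 min with 1% DMSO or 10 μM test compound. Ice-cold BODIPY-FL-GTP (6.5–200 nM) is added, and association is followed 3 min by kinetic-mode flow cytometry (n=4). Bound signal at 3 min versus GTP concentration is curve-fitted.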

Rac1 [6] = biological target: T1, Rac1; assay: G-LISA assay for active Rac in Swiss 3T3 cells; format: cell-based; details: for blocking EGF-stimulated Rac activation: concentrations of 1 μM or less
H-Ras and Rab proteins = assay: Dose response of BODIPY-FL-GTP binding, 1 mM EDTA; details: 10^−4 M compound
Outline: as §1

RBL-2H3 cells [7] = assay: β-Hexosaminidase secretion measurements in RBL-2H3 cells; format: cell-based, Rat
Outline: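 RBL-2H3 cells are primed overnight with IgE, washed and incubated 1 h with test compound in Tyrode's buffer. Supernatant is sampled for spontaneous β-hexosaminidase release. Cells are then activated with DNP/BSA (0.1 μg/ml) for 30 min at 37°C. Release is expressed as percent of total enzyme from Triton X-100-lysed cells.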

NIH 3T3 fibroblasts = NIH 3T3 fibroblasts ref 30; cited from earlier work
[8] = 10 μM inhibitor, 6.5–200 nM BODIPY-GTP

Chain of Cdc42 (P60953 whole entry): as above

NS(=O)(=O)c1ccc(N2N=C(c3ccccc3)CC2c2ccccc2)cc1 (centres unmarked) [MLS000573151, 4-[3,5-di(phenyl)-4,5-dihydropyrazol-1-yl]benzenesulfonamide]
EC50 (Cdc42): ~2000 nM
effect on BODIPY-FL-GTP binding to the tested GTPases, primary screen [1]: Cdc42 specific inhibitor
effect on BODIPY-FL-GTP binding in the presence of Mg2+ [2]: specific for Cdc42

O=C(C#Cc1ccccc1)c1cccc([N+](=O)[O-])c1 [MLS000532223, 1-(3-nitrophenyl)-3-phenyl-2-propyn-1-one]
cell shape and F-actin after cross-linking of IgE receptors (RBL-2H3 cells [3]): failed to flatten
effect on BODIPY-FL-GTP binding to the tested GTPases, primary screen [1]: inhibitory effect
cell shape changes in response to ligand-mediated activation (RBL-2H3 cells [4]): completely abrogated
morphology of resting cells (RBL-2H3 cells [4]; no ligand): no change in morphology
growth factor induced activation of Rac1 (Rac1 [5]; 10 μM pretreatment, 10 ng/ml EGF for 2 min): completely inhibited
low level of active Rac1 in serum starved cells (Rac1 [5]; 10 μM, 30 min pretreatment, no EGF): completely abolished
formation of stress fibers upon EGF stimulation (Swiss 3T3 cells): completely inhibited
inhibition of BODIPY-FL-GTP binding to GST-Rac1 (GST-Rac1): similar
effect on Bmax of GTP-binding (Wild-type GST-Cdc42; [8]): decreased
effect on affinity of GTP to wild type Cdc42 (Wild-type GST-Cdc42; [8]): remained constant
reversibility of activity (Wild-type GST-Cdc42; data not shown): not reversible
inhibition of EGF stimulated activation of Rac1 (Rac1 [6]; 3–10 μM, 1 h, then 10 ng/ml EGF 2 min): effectively inhibited
blocking EGF-stimulated Rac activation (Rac1 [6]): Neither compound was effective
inhibition of BODIPY-FL-GTP binding (H-Ras and Rab proteins): < 20%
toxicity to cells (RBL-2H3 cells [7]; 10 μM): not toxic
spontaneous β-hexosaminidase secretion, absence of ligand stimulation (RBL-2H3 cells [7]; 10 μM, 1 h): no β-hexosaminidase secretion
reduction of β-hexosaminidase secretion in ligand-stimulated cells (RBL-2H3 cells [7]; 10 μM, DNP/BSA): 50%
effect on BODIPY-FL-GTP binding in the presence of Mg2+ [2]: inhibited the activity of all tested GTPases of the Rho and Ral families

CCN(CC)CCCC(C)Nc1nc(C)cc(Nc2ccc3nc(C)cc(N)c3c2)n1 (centres unmarked) [NSC23766, reference compound]
cell shape changes in response to ligand-mediated activation (RBL-2H3 cells [4]): failed to inhibit
blocking EGF-stimulated Rac activation (Rac1 [6]): Neither compound was effective
inhibition of EGF stimulated activation of Rac1 (Rac1 [6]; doses up to 50 μM): more modest inhibition
toxicity to RBL-2H3 cells (RBL-2H3 cells [7]; 50 μM): toxic
spontaneous β-hexosaminidase release (RBL-2H3 cells [7]; 50 μM (Fig. 7A), 1 h): extensive

O=c1cc(CN2CCOCC2)occ1OCCCCCSc1ccnc2cc(C(F)(F)F)ccc12 [EHT1864, reference compound]
cell shape changes in response to ligand-mediated activation (RBL-2H3 cells [4]): failed to inhibit
lamellipodia formation following platelet derived growth factor stimulation (NIH 3T3 fibroblasts): blocked
inhibition of β-hexosaminidase secretion in response to ligand-stimulation (RBL-2H3 cells [7]; 10 μM): failed to inhibit
